Assay results gathered from unrelated publications.
CDK4: Cyclin-dependent kinase 4 (CDK4, Homo sapiens, UniProt P11802)
FGFR3: Fibroblast growth factor receptor 3 (FGFR3, Homo sapiens, UniProt P22607)
HSD11B2: 11-beta-hydroxysteroid dehydrogenase type 2 (HSD11B2, Homo sapiens, UniProt P80365)

Compound | target | assay | conditions | measurement | value
CCOC(=O)[C@H]1Cc2c(cc([N+](=O)[O-])cc2[N+](=O)[O-])[C@H](O)[C@]12C(=O)Nc1cc(Br)ccc12 | CDK4 | cell-free assay, inhibitor, TR-FRET | 1 µM | inhibition | 32.9%
Nc1ncc(-c2nc(N3CCOCC3)nc(N3CCOCC3)n2)c(C(F)F)n1 | Ribosomal protein S6 kinase alpha-1, N-terminal kinase domain (RPS6KA1, Homo sapiens, UniProt Q15418) | binding, competition with immobilised ligand | 10 µM | remaining binding | 75%
Cc1nn(C)cc1-c1nc2c(N3CCN(Cc4ccc(Cl)cc4)CC3)c(Cl)cnc2[nH]1 | FGFR3 | binding, competition with immobilised ligand | 1 µM | remaining binding | 70%
COc1ncccc1-c1cnn2ccc(N3CCN(C(=O)OC(C)C)CC3)nc12 | Serine/threonine-protein kinase DCLK1 (DCLK1, Homo sapiens, UniProt O15075) | binding, competition with immobilised ligand | 1 µM | remaining binding | 99%
Clc1cccc(-c2c[nH]c3nccc(N4CCOCC4)c23)c1 | Serine/threonine-protein kinase 3 (STK3, Homo sapiens, UniProt Q13188) | thermal stability, DSF | 20 µM | ΔTm | > 8 °C
C#Cc1n[nH]c2c(-c3cn([C@@H](C)c4ccccn4)c(=O)[nH]c3=O)cc(F)cc12 | FGFR3 | enzyme activity, inhibitor | 0.1 µM | inhibition | 2.9%
CCCCCCC(C)(C)c1cc(O)c2c(c1)OC(C)(C)C1CCC(=O)CC21 (stereo not shown) | HSD11B2 | enzyme activity, inhibitor | 20 µM, lysate | inhibition | < 40%
CN1CC[C@@]2(C)c3cc(OC(=O)Nc4ccccc4)ccc3N(C)[C@@H]12 | Muscarinic acetylcholine receptor M2 (CHRM2, Homo sapiens, UniProt P08172) | ligand displacement, radioligand | 10 µM | inhibition | 7.6%
CCOC(=O)[C@H]1Cc2c(cc([N+](=O)[O-])cc2[N+](=O)[O-])[C@H](O)[C@]12C(=O)Nc1ccc(Br)cc12 | CDK4 | cell-free assay, inhibitor, TR-FRET | 1 µM | inhibition | 34.1%
C[C@]12CC[C@H]3[C@@H](CCC4=CC(=O)CC[C@@H]43)[C@@H]1CC[C@@H]2O | HSD11B2 | enzyme activity, inhibitor | 20 µM, lysate | inhibition | < 40%
